ChEMBL document CHEMBL1135409, “Structure-activity relationships of a novel class of endothelin-A receptor antagonists and discovery of potent and selective receptor antagonist, 2-(benzo[1,3]dioxol-5-yl)-6-isopropyloxy-4-(4-methoxyphenyl)-2H-chromene-3-carboxylic acid (S-1255). 1. Study on structure-activity relationships and …” (J Med Chem, 2002)

How the values were obtained:
[1] = Ratio of inhibitory concentrations at ET-B receptor relative to that of ET-A receptor
[2] = biological target: T1, Endothelin receptor type B (Sus scrofa, UniProt P35463); experiment: Binding affinity to endothelin B receptor measured by inhibition of [125I]ET-3 binding recombinant pig ET-B receptor expressed in COS-7 cells; type: cell-based
T1 sequence (P35463 whole entry): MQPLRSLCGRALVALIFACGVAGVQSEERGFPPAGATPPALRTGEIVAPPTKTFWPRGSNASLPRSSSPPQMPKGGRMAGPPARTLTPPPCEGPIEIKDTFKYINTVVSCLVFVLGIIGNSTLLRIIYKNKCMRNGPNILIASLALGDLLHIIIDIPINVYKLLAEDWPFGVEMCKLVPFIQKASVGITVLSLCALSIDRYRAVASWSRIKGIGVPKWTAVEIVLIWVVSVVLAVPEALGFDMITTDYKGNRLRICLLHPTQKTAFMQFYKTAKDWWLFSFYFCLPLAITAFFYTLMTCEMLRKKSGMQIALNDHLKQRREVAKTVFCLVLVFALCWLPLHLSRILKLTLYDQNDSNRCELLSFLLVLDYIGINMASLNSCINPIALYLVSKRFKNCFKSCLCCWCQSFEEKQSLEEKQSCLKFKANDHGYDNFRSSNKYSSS
Outline: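 COS cells transfected with porcine ETB cDNA, in Hank's solution with 20 mM HEPES and protease inhibitors. Stopped by filtration on GF/C filters presoaked in 1% polyethylenimine, washed with 50 mM Tris-HCl pH 7.4, then counted. Nonspecific binding taken with 0.1 μM ET-3.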

Endothelin-1 receptor [3] = biological target: T2, Endothelin-1 receptor (Rattus norvegicus, UniProt P26684); experiment: Binding affinity for endothelin A receptor by inhibition of [125I]ET1 binding in rat aorta smooth muscle cells; type: tissue-based
T2 sequence (P26684 whole entry): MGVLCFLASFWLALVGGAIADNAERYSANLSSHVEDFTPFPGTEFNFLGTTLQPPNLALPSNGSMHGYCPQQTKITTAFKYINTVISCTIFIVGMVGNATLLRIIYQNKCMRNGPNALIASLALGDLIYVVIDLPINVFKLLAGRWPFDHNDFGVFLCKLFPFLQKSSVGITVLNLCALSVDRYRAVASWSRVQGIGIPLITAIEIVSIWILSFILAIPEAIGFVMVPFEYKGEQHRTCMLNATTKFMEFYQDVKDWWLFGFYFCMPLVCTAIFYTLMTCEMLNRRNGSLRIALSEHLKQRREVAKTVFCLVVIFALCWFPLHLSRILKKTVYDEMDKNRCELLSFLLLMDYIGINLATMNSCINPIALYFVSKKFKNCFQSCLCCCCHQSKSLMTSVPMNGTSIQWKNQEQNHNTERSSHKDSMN

[4] = biological target: T3, Endothelin receptor type B (Homo sapiens, UniProt P24530); experiment: Binding affinity at human Endothelin B receptor
T3 sequence (P24530 whole entry): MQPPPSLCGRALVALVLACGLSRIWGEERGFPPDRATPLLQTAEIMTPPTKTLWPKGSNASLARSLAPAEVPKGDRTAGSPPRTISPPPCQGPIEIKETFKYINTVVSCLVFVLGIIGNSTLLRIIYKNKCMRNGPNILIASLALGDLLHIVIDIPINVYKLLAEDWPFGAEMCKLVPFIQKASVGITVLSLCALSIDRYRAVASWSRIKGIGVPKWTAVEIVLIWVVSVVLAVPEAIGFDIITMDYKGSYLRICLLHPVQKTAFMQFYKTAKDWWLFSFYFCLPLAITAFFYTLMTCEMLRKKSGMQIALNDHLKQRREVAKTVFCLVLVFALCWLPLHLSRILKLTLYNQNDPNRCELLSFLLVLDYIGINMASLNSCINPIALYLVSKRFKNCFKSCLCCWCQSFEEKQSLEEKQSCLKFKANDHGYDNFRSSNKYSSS
Outline: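 Membranes from CHO cells expressing human ETB receptor were incubated with [125I]ET-3 (25 pM as added) and the test compound at various concentrations for 60 min at 37 °C. Buffer was HEPES (20 mM)-buffered Hank's solution with protease inhibitors. Samples were filtered on PEI-presoaked glass-fibre filters, washed with 50 mM Tris-HCl pH 7.4 and counted. Nonspecific binding was taken with 0.1 µM ET-3.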

Endothelin-1 receptor [5] = biological target: T4, Endothelin-1 receptor (Homo sapiens, UniProt P25101); experiment: Binding affinity at human Endothelin A receptor
T4 sequence (P25101 whole entry): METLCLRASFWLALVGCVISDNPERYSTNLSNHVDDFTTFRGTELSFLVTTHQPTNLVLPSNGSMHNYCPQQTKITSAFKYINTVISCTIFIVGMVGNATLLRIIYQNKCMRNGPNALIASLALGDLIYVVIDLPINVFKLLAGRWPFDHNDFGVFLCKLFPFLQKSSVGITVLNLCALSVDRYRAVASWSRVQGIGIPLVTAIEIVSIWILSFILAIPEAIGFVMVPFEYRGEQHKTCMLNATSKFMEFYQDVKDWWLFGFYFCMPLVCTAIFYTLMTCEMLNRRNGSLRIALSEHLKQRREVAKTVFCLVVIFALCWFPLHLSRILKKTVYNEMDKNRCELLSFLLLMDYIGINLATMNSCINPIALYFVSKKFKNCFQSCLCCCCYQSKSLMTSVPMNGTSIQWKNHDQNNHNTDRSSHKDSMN
Outline: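 Membranes from CHO cells expressing human ETA receptor were incubated with [125I]ET-1 and the test compound at various concentrations for 60 min at 37 °C. Buffer was Hank's solution with 20 mM HEPES and protease inhibitors. Bound ligand was collected on PEI-presoaked glass-fibre filters and washed with 50 mM Tris-HCl pH 7.4, then counted.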

Work on `CCCOc1cccc2c1C(c1ccc(OC)cc1)=C(C(=O)O)C(c1ccc3c(c1)OCO3)O2` (stereo unspecified) yielded a Ratio [1] of 1.5, an IC50 [2] of 1800 nM and an IC50 (Endothelin-1 receptor [3]) of 1200 nM.
For `CCCOc1ccc2c(c1)OC(c1ccc3c(c1)OCO3)C(C(=O)O)=C2c1ccc(OC)cc1` (stereo unspecified), the Ratio [1] was 2.4, the IC50 [2] was 2300 nM and the IC50 (Endothelin-1 receptor [3]) was 970 nM.
`CCCCOC1=C(C(=O)O)C(c2ccc3c(c2)OCO3)Oc2ccccc21` (stereo unspecified) showed a Ratio [1] of 74, an IC50 [2] of 4900 nM and an IC50 (Endothelin-1 receptor [3]) of 66 nM.
In the case of `CCCCOC1=C(C(=O)O)C(c2ccc3c(c2)OCO3)Oc2ccc(OCC)cc21` (stereo unspecified), the Ratio [1] is reported as 380, the IC50 [2] is reported as 1600 nM and the IC50 (Endothelin-1 receptor [3]) is reported as 4.2 nM.
Molecule `COc1ccc(C2=C(C(=O)O)C(c3ccc4c(c3)OCO4)Oc3ccc(OC)cc32)cc1` (stereo unspecified) has a Ratio [1] of 7.3, an IC50 [2] of 540 nM and an IC50 (Endothelin-1 receptor [3]) of 74 nM.
For `CCCCOc1ccc2c(c1)C(c1ccc(OC)cc1)=C(C(=O)O)C(c1ccc3c(c1)OCO3)O2` (stereo unspecified), the Ratio [1] was 7.6, the IC50 [2] was 130 nM and the IC50 (Endothelin-1 receptor [3]) was 17 nM.
For `CCCCOC1=C(C(=O)O)C(c2ccc3c(c2)OCO3)Oc2ccc(OC)cc21` (stereo unspecified), the Ratio [1] was 9.2, the IC50 [2] was 2300 nM and the IC50 (Endothelin-1 receptor [3]) was 250 nM.
`COc1ccc(C2=C(C(=O)O)C(c3ccc4c(c3)OCO4)Oc3ccc(C(C)C)cc32)cc1` (stereo unspecified) showed a Ratio [1] of 1.7, an IC50 [2] of 190 nM and an IC50 (Endothelin-1 receptor [3]) of 110 nM.
`COc1ccc(C2=C(C(=O)O)[C@@H](c3ccc4c(c3)OCO4)Oc3ccc(OC(C)C)cc32)cc1` showed an IC50 [4] of 200 nM, an IC50 (Endothelin-1 receptor [5]) of 0.45 nM and an IC50 [2] of 120 nM. It also gave an IC50 (Endothelin-1 receptor [3]) of 0.19 nM.
With `CCCCOC1=C(C(=O)O)C(c2ccc3c(c2)OCO3)Oc2ccc(OCCCC)cc21` (stereo unspecified) the Ratio [1] was 160, the IC50 [2] was 470 nM and the IC50 (Endothelin-1 receptor [3]) was 3 nM.
